# Measurements as given in ChEMBL document CHEMBL1144782, “Isoindolo[2,1-a]quinoxaline derivatives, novel potent antitumor agents with dual inhibition of tubulin polymerization and topoisomerase I” (2008).
# Values joined by “and” are separate entries in the source; they are usually repeats but may differ in a detail not shown here. Equal values may be shown once.
# Columns and labels:
# NCI-H226 = test: Antitumor activity against human NCI-H226 cells; type: functional
# Outline: (§1)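 Run by the NCI in its in vitro disease-oriented screen of about 60 human tumour cell lines. For each line it reports pGI50 (50% net growth inhibition), pTGI (total growth inhibition) and pLC50 (50% net cell death), each as –log molar concentration. Where an effect was not reached within the tested range, the highest tested concentration was used.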
# [1] = Antitumor activity against human NCI-H322 cells; type: functional; outline: as §1
# NCI-H460 = test: Antitumor activity against human NCI-H460 cells; type: functional; outline: as §1
# NCI-H522 = test: Antitumor activity against human NCI-H522 cells; type: functional; outline: as §1
# HT-29 = test: Antitumor activity against human HT29 cells; type: functional; outline: as §1
# SW-620 = test: Antitumor activity against human SW620 cells; type: functional
# Outline: (§2)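 NCI 60-cell-line screen. Parameters were GI50 (50% net growth inhibition), TGI and LC50, each reported as –log molar concentration. Where an effect was not reached within the tested range, the highest tested concentration was used in the calculation.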
# SF-268 [2] = test: Antitumor activity against human SF268 cells; type: functional; outline: as §1
# SF-295 = test: Antitumor activity against human SF295 cells; type: functional; outline: as §1
# SF-539 = test: Antitumor activity against human SF539 cells; type: functional; outline: as §1
# SNB-19 = test: Antitumor activity against human SNB19 cells; type: functional; outline: as §1
# SNB-75 = test: Antitumor activity against human SNB75 cells; type: functional; outline: as §1
# SK-MEL-2 = test: Antitumor activity against human SKMEL2 cells; type: functional; outline: as §1
# SK-MEL-28 = test: Antitumor activity against human SKMEL28 cells; type: functional; outline: as §1
# UACC-257 = test: Antitumor activity against human UACC257 cells; type: functional; outline: as §2
# UACC-62 = test: Antitumor activity against human UACC62 cells; type: functional; outline: as §2
# IGROV-1 = test: Antitumor activity against human IGROV1 cells; type: functional; outline: as §1
# OVCAR-3 = test: Antitumor activity against human OVCAR-3 cells; type: functional; outline: as §1
# OVCAR-4 = test: Antitumor activity against human OVCAR4 cells; type: functional; outline: as §1
# OVCAR-5 = test: Antitumor activity against human OVCAR5 cells; type: functional; outline: as §1
# OVCAR-8 = test: Antitumor activity against human OVCAR8 cells; type: functional; outline: as §1
# SK-OV-3 = test: Antitumor activity against human SKOV3 cells; type: functional; outline: as §1
# 786-0 = test: Antitumor activity against human 786-0 cells; type: functional; outline: as §1
# A498 = test: Antitumor activity against human A498 cells; type: functional; outline: as §1
# ACHN = test: Antitumor activity against human ACHN cells; type: functional; outline: as §1
# CAKI-1 = test: Antitumor activity against human CAKI1 cells; type: functional; outline: as §1
# RXF 393 = test: Antitumor activity against human RXF393 cells; type: functional; outline: as §1
# Tubulin (Sus scrofa) = Tubulin (Sus scrofa) (UniProt P02554+P02550); test: Inhibition of pig brain tubulin polymerization
# Chain of Tubulin (Sus scrofa) (P02550 whole entry, looked up): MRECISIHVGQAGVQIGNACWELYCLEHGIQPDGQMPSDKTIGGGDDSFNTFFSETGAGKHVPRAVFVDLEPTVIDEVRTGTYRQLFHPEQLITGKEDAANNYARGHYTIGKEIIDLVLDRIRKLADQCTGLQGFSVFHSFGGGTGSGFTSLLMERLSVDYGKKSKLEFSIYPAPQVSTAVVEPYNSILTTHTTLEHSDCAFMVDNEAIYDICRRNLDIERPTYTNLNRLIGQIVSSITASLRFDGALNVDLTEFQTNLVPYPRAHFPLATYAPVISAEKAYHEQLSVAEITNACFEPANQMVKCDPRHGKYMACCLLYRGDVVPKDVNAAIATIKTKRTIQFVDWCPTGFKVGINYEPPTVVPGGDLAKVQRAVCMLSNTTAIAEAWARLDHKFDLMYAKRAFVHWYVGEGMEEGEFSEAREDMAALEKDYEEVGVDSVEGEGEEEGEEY
# Chain of Tubulin (Sus scrofa) (P02554 whole entry, looked up): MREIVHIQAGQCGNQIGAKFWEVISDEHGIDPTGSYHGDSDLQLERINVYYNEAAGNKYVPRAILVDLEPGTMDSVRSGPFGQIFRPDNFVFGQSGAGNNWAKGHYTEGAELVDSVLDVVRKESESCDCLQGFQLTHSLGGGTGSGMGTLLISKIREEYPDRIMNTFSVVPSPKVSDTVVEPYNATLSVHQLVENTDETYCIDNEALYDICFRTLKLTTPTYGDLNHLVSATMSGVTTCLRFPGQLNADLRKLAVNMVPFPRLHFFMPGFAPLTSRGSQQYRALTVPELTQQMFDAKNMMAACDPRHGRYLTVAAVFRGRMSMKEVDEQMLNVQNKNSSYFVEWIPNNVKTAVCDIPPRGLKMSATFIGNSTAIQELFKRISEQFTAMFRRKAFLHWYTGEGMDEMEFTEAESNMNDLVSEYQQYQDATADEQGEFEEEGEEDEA
# SF-268 [3] = test: Cell viability against human SF268 cells at 10 uM; type: functional
# CCRF-CEM [4] = test: Antitumor activity against human CCRF-CEM cells; type: functional; outline: as §1
# RPMI-8226 = test: Antitumor activity against human RPMI8226 cells; type: functional; outline: as §1
# A549 = test: Antitumor activity against human A549 cells; type: functional; outline: as §1
# HOP-62 = test: Antitumor activity against human HOP62 cells; type: functional; outline: as §1
# SN12C = test: Antitumor activity against human SN12C cells; type: functional; outline: as §1
# TK-10 = test: Antitumor activity against human TK10 cells; type: functional; outline: as §2
# MCF7 [5] = test: Antitumor activity against human MCF7 cells; type: functional; outline: as §1
# [6] = Antitumor activity against human […] cells; type: functional; outline: as §1
# Hs-578T = test: Antitumor activity against human HS578T cells; type: functional; outline: as §1
# MCF7 [7] = test: Growth inhibition of human MCF7 cells after 72 hrs by MTT assay; type: functional; details: MCF7, 72 h
# Outline: (§3)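 Growth inhibition by MTT after 72 h incubation. Resistant sublines: LoVoDoxo and MCF-7 MDR were kept in 0.1 µg/mL doxorubicin; CEMVbl-100 was selected against vinblastine. GI50 given as mean ± SEM of three independent experiments. Resistance index is resistant-line GI50 over parental GI50.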
# MCF7 [8] = test: Growth inhibition of human multidrug-resistant MCF7 cells after 72 hrs by MTT assay; type: functional; details: MCF7, 72 h; outline: as §3
# MCF7 [9] = test: Resistance index, Ratio of GI50 for human multidrug-resistant MCF7 cells to GI50 for human MCF7 cells; type: functional; outline: as §3
# CCRF-CEM [10] = test: Resistance index, Ratio of GI50 for human vinblastine-resistant CEM cells to GI50 for human CEM cells; type: functional
# [11] = read-out: Log LC50 (the source's name) (converted)
structure (smiles),measurement,setting,value
O=c1[nH]c2ccccc2n2cc3ccccc3c12,GI50,NCI-H226,2.88 µM
same,LC50 (50% net cell kill),NCI-H226,55 µM
same,TGI,NCI-H226; read-out: pTGI (converted),13.8 µM
same,GI50,[1],24 µM
same,LC50 (50% net cell death),[1],89.1 µM
same,TGI,[1]; read-out: pTGI (converted),46.8 µM
same,GI50,NCI-H460,7.76 µM
same,CC50,NCI-H460; [11],> 100 µM
same,TGI,NCI-H460; read-out: pTGI (converted),> 100 µM
same,GI50,NCI-H522,13.8 µM
same,CC50,NCI-H522; [11],75.9 µM
same,TGI,NCI-H522; read-out: pTGI (converted),32.4 µM
same,GI50,HT-29,4.37 µM
same,LC50,HT-29,> 100 µM
same,TGI,HT-29; read-out: pTGI (converted),> 100 µM
same,GI50,SW-620,3.72 µM
same,CC50,SW-620; [11],> 100 µM
same,TGI,SW-620; read-out: pTGI (converted),> 100 µM
same,GI50,SF-268 [2],21.4 µM
same,CC50,SF-268 [2]; [11],> 100 µM
same,TGI,SF-268 [2]; read-out: pTGI (converted),87.1 µM
same,GI50,SF-295,17.8 µM
same,CC50,SF-295; [11],70.8 µM
same,TGI,SF-295; read-out: pTGI (converted),35.5 µM
same,GI50,SF-539,5.13 µM
same,LC50 (50% net cell kill),SF-539,75.9 µM
same,TGI,SF-539; read-out: pTGI (converted),22.4 µM
same,GI50,SNB-19,8.91 µM
same,CC50,SNB-19; [11],> 100 µM
same,TGI,SNB-19; read-out: pTGI (converted),> 100 µM
same,GI50,SNB-75,13.5 µM and 1.91 µM
same,LC50,"SNB-75; Homo sapiens, SNB-75",> 100 µM
same,TGI,"SNB-75; Homo sapiens, SNB-75, read-out: pTGI (converted)",74.1 µM
same,GI50,SK-MEL-2,20.4 µM
same,LC50,SK-MEL-2,72.4 µM
same,TGI,SK-MEL-2; read-out: pTGI (converted),38.9 µM
same,GI50,SK-MEL-28,22.4 µM
same,CC50,SK-MEL-28; [11],> 100 µM
same,TGI,SK-MEL-28; read-out: pTGI (converted),> 100 µM
same,GI50,UACC-257,15.1 µM
same,LC50,UACC-257,72.4 µM
same,TGI,UACC-257; read-out: pTGI (converted),33.1 µM
same,GI50,UACC-62,3.24 µM
same,LC50,UACC-62,45.7 µM
same,TGI,UACC-62; read-out: pTGI (converted),15.8 µM
same,GI50,IGROV-1,10.2 µM
same,CC50,IGROV-1; [11],63.1 µM
same,TGI,IGROV-1; read-out: pTGI (converted),25.7 µM
same,GI50,OVCAR-3,18.6 µM
same,LC50 (50% net cell death),OVCAR-3,72.4 µM
same,TGI,OVCAR-3; read-out: pTGI (converted),36.3 µM
same,GI50,OVCAR-4,7.24 µM
same,LC50 (50% net cell kill),OVCAR-4,> 100 µM
same,TGI,OVCAR-4; read-out: pTGI (converted),89.1 µM
same,GI50,OVCAR-5,10.5 µM
same,LC50 (50% net cell death),OVCAR-5,> 100 µM
same,TGI,OVCAR-5; read-out: pTGI (converted),35.5 µM
same,GI50,OVCAR-8,5.25 µM
same,LC50 (50% net cell death),OVCAR-8,> 100 µM
same,TGI,OVCAR-8; read-out: pTGI (converted),33.1 µM
same,GI50,SK-OV-3,12.3 µM
same,LC50 (50% net cell kill),SK-OV-3,> 100 µM
same,TGI,SK-OV-3; read-out: pTGI (converted),35.5 µM
same,GI50,786-0,4.27 µM
same,CC50,786-0; [11],55 µM
same,TGI,786-0; read-out: pTGI (converted),18.2 µM
same,GI50,A498,11.2 µM
same,CC50,A498; [11],64.6 µM
same,TGI,A498; read-out: pTGI (converted),26.9 µM
same,GI50,ACHN,1.82 µM
same,LC50 (50% net cell kill),ACHN,34.7 µM
same,TGI,ACHN; read-out: pTGI (converted),7.24 µM
same,GI50,CAKI-1,17.8 µM
same,LC50,CAKI-1,70.8 µM
same,TGI,CAKI-1; read-out: pTGI (converted),35.5 µM
same,GI50,RXF 393,6.31 µM
same,CC50,RXF 393; [11],> 100 µM
same,TGI,RXF 393; read-out: pTGI (converted),30.2 µM
same,Activity,Tubulin (Sus scrofa),> 10 µM
same,Activity,SF-268 [3],9%
same,GI50,CCRF-CEM [4],5.89 µM
same,LC50,CCRF-CEM [4],> 100 µM
same,TGI,CCRF-CEM [4]; read-out: pTGI (converted),60.3 µM
same,GI50,RPMI-8226,3.72 µM
same,CC50,RPMI-8226; [11],> 100 µM
same,TGI,RPMI-8226; read-out: pTGI (converted),22.4 µM
same,GI50,A549,5.89 µM
same,CC50,A549; [11],> 100 µM
same,TGI,A549; read-out: pTGI (converted),32.4 µM
same,GI50,HOP-62,4.37 µM
same,LC50 (50% net cell death),HOP-62,52.5 µM
same,TGI,HOP-62; read-out: pTGI (converted),17.8 µM
same,GI50,SN12C,1.66 µM
same,LC50,SN12C,31.6 µM
same,TGI,SN12C; read-out: pTGI (converted),6.31 µM
same,GI50,TK-10,20.4 µM
same,CC50,TK-10; [11],66.1 µM
same,TGI,TK-10; read-out: pTGI (converted),37.2 µM
same,GI50,MCF7 [5],10.5 µM
same,LC50 (50% net cell kill),MCF7 [5],> 100 µM
same,TGI,MCF7 [5]; read-out: pTGI (converted),> 100 µM
same,GI50,[6],0.955 µM
same,LC50,[6],58.9 µM
same,TGI,[6]; read-out: pTGI (converted),10.2 µM
same,GI50,Hs-578T,0.525 µM
same,CC50,Hs-578T; [11],> 100 µM
same,TGI,Hs-578T; read-out: pTGI (converted),34.7 µM
same,GI50,MCF7 [7],6.5 µM
same,GI50,MCF7 [8],10.6 µM
same,RatioGI50,MCF7 [9],1.6
same,RatioGI50,CCRF-CEM [10],0.8
